What was measured:
Format in all cases: functional
A498 = test: Growth inhibition of human A498 cells after 48 hrs by sulforhodamine B assay; conditions: A498, 48 h
How it was run: (§1)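 NCI 60-panel five-dose test at 10-fold dilutions, 10^-4 to 10^-8 M, with 48 h continuous exposure and SRB protein read-out. Percent growth derived from time-zero, untreated-control and treated absorbances. GI50 is the concentration where [(Ti-Tz)/(C-Tz)]×100 = 50. TGI is taken at Ti = Tz. LC50 is taken at [(Ti-Tz)/Tz]×100 = -50.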

OVCAR-4 [1] = test: Growth inhibition of human OVCAR4 cells after 48 hrs by sulforhodamine B assay; conditions: OVCAR-4, 48 h; for CC50: read-out: LC50 (the source's name)
How it was run: (§2)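 NCI five-dose screen on the full 60-cell-line panel. Cells were given 10-fold dilutions from 10^-4 to 10^-8 M with continuous 48 h exposure, and growth was read by SRB staining. Percent growth was taken from time-zero, control and treated absorbances. GI50, TGI and LC50 were then derived, the GI50 being the concentration that gives a 50% lower net protein increase than control.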

NCI-H226 = test: Growth inhibition of human NCI-H226 cells assessed as cell growth at 10^-5 M after 48 hrs by sulforhodamine B assay; conditions: NCI-H226, 48 h, read-out: Activity
How it was run: (§3)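 NCI 60-cell-line primary one-dose screen. Cells were exposed to a single 10^-5 M concentration for 48 h. The end point was sulforhodamine B protein staining, read spectrophotometrically. Results are reported as percent growth of treated cells relative to untreated control cells.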

OVCAR-8 = test: Growth inhibition of human OVCAR8 cells assessed as cell growth at 10^-5 M after 48 hrs by sulforhodamine B assay; conditions: OVCAR-8, 48 h, read-out: Activity; how it was run: as §3
KM12 [2] = test: Growth inhibition of human KM12 cells assessed as cell growth at 10^-5 M after 48 hrs by sulforhodamine B assay; conditions: KM12, 48 h, read-out: Activity
How it was run: (§4)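 NCI 60-cell-line primary screen. Single concentration of 10^-5 M, 48 h incubation. End point by sulforhodamine B protein staining read spectrophotometrically. Reported as percent growth of treated cells relative to untreated control cells.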

MDA-MB-435 = test: Growth inhibition of human MDA-MB-435 cells after 48 hrs by sulforhodamine B assay; conditions: MDA-MB-435, 48 h; how it was run: as §2
UACC-257 = test: Growth inhibition of human UACC257 cells after 48 hrs by sulforhodamine B assay; conditions: UACC-257, 48 h; for CC50: read-out: LC50 (the source's name)
How it was run: (§5)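 NCI 60-cell panel, five concentrations (10-fold dilutions, 0.01–100 µM), 48 h continuous exposure; SRB protein stain read spectrophotometrically. Percent growth from time-zero, untreated-control and treated absorbances. GI50 is the concentration giving 50% lower net protein increase than control. Values beyond the tested range are reported as more or less than the highest or lowest concentration.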

MOLT-4 = test: Growth inhibition of human MOLT4 cells assessed as cell growth at 10^-5 M after 48 hrs by sulforhodamine B assay; conditions: MOLT-4, 48 h, read-out: Activity; how it was run: as §3
T47D = test: Growth inhibition of human T47D cells after 48 hrs by sulforhodamine B assay; how it was run: as §5
UO-31 = test: Growth inhibition of human UO31 cells after 48 hrs by sulforhodamine B assay; conditions: UO-31, 48 h; how it was run: as §5
[3] = Growth inhibition of human NCI-ADR-RES cells assessed as cell growth at 10^-5 M after 48 hrs by sulforhodamine B assay; conditions: read-out: Activity; how it was run: as §3
SK-OV-3 = test: Growth inhibition of human SKOV3 cells after 48 hrs by sulforhodamine B assay; conditions: SK-OV-3, 48 h; how it was run: as §2
ACHN = test: Growth inhibition of human ACHN cells after 48 hrs by sulforhodamine B assay; conditions: for CC50: read-out: LC50 (the source's name); how it was run: as §1
SK-MEL-2 = test: Growth inhibition of human SK-MEL-2 cells assessed as cell growth at 10^-5 M after 48 hrs by sulforhodamine B assay; conditions: SK-MEL-2, 48 h, read-out: Activity; how it was run: as §3
MDA-MB-468 = test: Growth inhibition of human MDA-MB-468 cells after 48 hrs by sulforhodamine B assay; conditions: MDA-MB-468, 48 h; how it was run: as §2
SF-539 = test: Growth inhibition of human SF539 cells after 48 hrs by sulforhodamine B assay; conditions: SF-539, 48 h; for CC50: read-out: LC50 (the source's name); how it was run: as §2
SN12C = test: Growth inhibition of human SN12C cells assessed as cell growth at 10^-5 M after 48 hrs by sulforhodamine B assay; conditions: read-out: Activity; how it was run: as §3
OVCAR-4 [4] = test: Growth inhibition of human OVCAR4 cells assessed as cell growth at 10^-5 M after 48 hrs by sulforhodamine B assay; conditions: OVCAR-4, 48 h, read-out: Activity; how it was run: as §3
NCI-H460 = test: Growth inhibition of human NCI-H460 cells assessed as cell growth at 10^-5 M after 48 hrs by sulforhodamine B assay; conditions: NCI-H460, 48 h, read-out: Activity; how it was run: as §3
KM12 [5] = test: Growth inhibition of human KM12 cells after 48 hrs by sulforhodamine B assay; conditions: KM12, 48 h; for CC50: read-out: LC50 (the source's name); how it was run: as §1
LOX IMVI = test: Growth inhibition of human LOXIMVI cells assessed as cell growth at 10^-5 M after 48 hrs by sulforhodamine B assay; conditions: read-out: Activity; how it was run: as §4
SF-268 = test: Growth inhibition of human SF268 cells after 48 hrs by sulforhodamine B assay; conditions: SF-268, 48 h; for CC50: read-out: LC50 (the source's name); how it was run: as §2
COLO 205 = test: Growth inhibition of human COLO205 cells after 48 hrs by sulforhodamine B assay; conditions: COLO 205, 48 h; how it was run: as §1
SNB-19 = test: Growth inhibition of human SNB19 cells assessed as cell growth at 10^-5 M after 48 hrs by sulforhodamine B assay; conditions: SNB-19, 48 h, read-out: Activity
How it was run: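 NCI primary one-dose screen: single concentration of 10^-5 M added to culture, 48 h incubation, SRB protein-dye endpoint. Percent growth of treated cells measured spectrophotometrically against untreated controls.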

786-0 = test: Growth inhibition of human 786-0 cells after 48 hrs by sulforhodamine B assay; conditions: 786-0, 48 h; how it was run: as §1

`COc1cc(/C=C/C(=O)c2ccc(NC(=O)CN3CCN(c4cc5c(cc4F)c(=O)c(C(=O)O)cn5C4CC4)CC3)cc2)cc(OC)c1OC` showed a GI50 (A498) of 0.36 µM, an LC50 (concentration killing 50% of starting cells) (A498) of 5.47 µM and a TGI (A498) of 1.8 µM. For the same compound, the GI50 (OVCAR-4 [1]) was 1.61 µM, the TGI (OVCAR-4 [1]) was 84.6 µM and the CC50 (OVCAR-4 [1]) was greater than 100 µM. For the same compound, the growth at 10 µM (NCI-H226) was -9.81%, the growth at 10 µM (OVCAR-8) was 4.74% and the growth at 10 µM (KM12 [2]) was -65.1%. It also gave a GI50 (MDA-MB-435) of 0.3 µM, an LC50 (MDA-MB-435) greater than 100 µM and a TGI (MDA-MB-435) of 1.7 µM. For the same compound, the GI50 (UACC-257) was 1.42 µM, the TGI (UACC-257) was 65.4 µM and the CC50 (UACC-257) was greater than 100 µM. For the same compound, the growth at 10 µM (MOLT-4) was -1.1%, the GI50 (T47D) was 2.4 µM and the LC50 (concentration killing 50% of the cells present at time zero) (T47D) was greater than 100 µM. The TGI (T47D) was greater than 100 µM, the GI50 (UO-31) was 1.17 µM and the LC50 (concentration killing 50% of cells) (UO-31) was greater than 100 µM. For the same compound, the TGI (UO-31) was 6.8 µM, the growth at 10 µM [3] was 98.2% and the GI50 (SK-OV-3) was 3.57 µM. It also gave an LC50 (SK-OV-3) greater than 100 µM, a TGI (SK-OV-3) greater than 100 µM and a GI50 (ACHN) of 0.45 µM. The TGI (ACHN) was 7.09 µM, the CC50 (ACHN) was greater than 100 µM and the growth at 10 µM (SK-MEL-2) was 30%. For the same compound, the GI50 (MDA-MB-468) was 0.33 µM, the LC50 (concentration killing 50% of starting cells) (MDA-MB-468) was 40.7 µM and the TGI (MDA-MB-468) was 1.78 µM. It also gave a GI50 (SF-539) of 0.49 µM, a TGI (SF-539) of 2.62 µM and a CC50 (SF-539) greater than 100 µM. The growth at 10 µM (SN12C) was 10.3%, the growth at 10 µM (OVCAR-4 [4]) was 16.4% and the growth at 10 µM (NCI-H460) was -20%. The GI50 (KM12 [5]) was 0.53 µM, the TGI (KM12 [5]) was 3.17 µM and the CC50 (KM12 [5]) was greater than 100 µM. It also gave a growth at 10 µM (LOX IMVI) of -54.7%, a GI50 (SF-268) of 1.06 µM and a TGI (SF-268) of 61.2 µM. It also gave a CC50 (SF-268) greater than 100 µM, a GI50 (COLO 205) of 1.62 µM and an LC50 (lethal concentration, 50% net cell kill) (COLO 205) greater than 100 µM. The TGI (COLO 205) was 15.4 µM, the growth at 10 µM (SNB-19) was 34.9% and the GI50 (786-0) was 0.6 µM. It also gave an LC50 (786-0) of 7.7 µM and a TGI (786-0) of 2.38 µM.
In the case of `O=C(CN1CCN(c2cc3c(cc2F)c(=O)c(C(=O)O)cn3C2CC2)CC1)Nc1ccc(C(=O)/C=C/c2ccccc2)cc1`, the GI50 (A498) is reported as 1.28 µM, the LC50 (concentration killing 50% of starting cells) (A498) is reported as greater than 100 µM and the TGI (A498) is reported as 7.37 µM. For the same compound, the GI50 (OVCAR-4 [1]) was 9.47 µM, the TGI (OVCAR-4 [1]) was greater than 100 µM and the CC50 (OVCAR-4 [1]) was greater than 100 µM. The growth at 10 µM (NCI-H226) was 57.4%, the growth at 10 µM (OVCAR-8) was 6.3% and the growth at 10 µM (KM12 [2]) was 25.3%. It also gave a GI50 (MDA-MB-435) of 2.94 µM, an LC50 (MDA-MB-435) greater than 100 µM and a TGI (MDA-MB-435) greater than 100 µM. For the same compound, the GI50 (UACC-257) was 3.9 µM, the TGI (UACC-257) was 90.8 µM and the CC50 (UACC-257) was greater than 100 µM. It also gave a growth at 10 µM (MOLT-4) of 19%, a GI50 (T47D) of 6.66 µM and an LC50 (concentration killing 50% of the cells present at time zero) (T47D) greater than 100 µM. It also gave a TGI (T47D) greater than 100 µM, a GI50 (UO-31) of 2.78 µM and an LC50 (concentration killing 50% of cells) (UO-31) greater than 100 µM. For the same compound, the TGI (UO-31) was 45.4 µM, the growth at 10 µM [3] was 93.5% and the GI50 (SK-OV-3) was 27.3 µM. For the same compound, the LC50 (SK-OV-3) was greater than 100 µM, the TGI (SK-OV-3) was greater than 100 µM and the GI50 (ACHN) was 3.3 µM. The TGI (ACHN) was 31.9 µM, the CC50 (ACHN) was greater than 100 µM and the growth at 10 µM (SK-MEL-2) was 53.7%. For the same compound, the GI50 (MDA-MB-468) was 2.45 µM, the LC50 (concentration killing 50% of starting cells) (MDA-MB-468) was greater than 100 µM and the TGI (MDA-MB-468) was 23.2 µM. The GI50 (SF-539) was 3.6 µM, the TGI (SF-539) was greater than 100 µM and the CC50 (SF-539) was greater than 100 µM. For the same compound, the growth at 10 µM (SN12C) was 11.3%, the growth at 10 µM (OVCAR-4 [4]) was 86.4% and the growth at 10 µM (NCI-H460) was 7.12%. It also gave a GI50 (KM12 [5]) of 4.11 µM, a TGI (KM12 [5]) greater than 100 µM and a CC50 (KM12 [5]) greater than 100 µM. It also gave a growth at 10 µM (LOX IMVI) of 5.67%, a GI50 (SF-268) of 4.13 µM and a TGI (SF-268) greater than 100 µM. The CC50 (SF-268) was greater than 100 µM, the GI50 (COLO 205) was 36.3 µM and the LC50 (lethal concentration, 50% net cell kill) (COLO 205) was greater than 100 µM. For the same compound, the TGI (COLO 205) was greater than 100 µM, the growth at 10 µM (SNB-19) was 40.3% and the GI50 (786-0) was 4.5 µM. For the same compound, the LC50 (786-0) was greater than 100 µM and the TGI (786-0) was greater than 100 µM.

Reference: ChEMBL document CHEMBL2434966, “Novel N-4-piperazinyl-ciprofloxacin-chalcone hybrids: synthesis, physicochemical properties, anticancer and topoisomerase I and II inhibitory activity” (Eur J Med Chem, 2013)
